Results taken from ChEMBL document CHEMBL1240414, “Synthesis and anticonvulsant activity of new 6-methyl-1-substituted-4,6-diazaspiro[2.4]heptane-5,7-diones” (Eur J Med Chem, 2010).
Calls of active or inactive are those of the source.

What was measured:
Mus musculus [1] = experiment: Anticonvulsant activity in Kunming mouse assessed as protection against subcutaneous pentylenetetrazole-induced seizures at 300 mg/kg, ip after 4 hrs; format: functional, organism-based; design: dose 300 mg/kg
Outline: (§1)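 Male Kunming mice (20 ± 2.0 g) received the compound ip as a suspension in 0.5% methylcellulose at 30, 100 or 300 mg/kg, one to four mice per dose. Pentylenetetrazole in 0.9% saline was given sc at 0.5 h and 4.0 h after dosing. Protection meant no threshold seizure (one clonic spasm episode of at least 5 s). Scored as protected/tested.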

Mus musculus [2] = experiment: Neurotoxicity in Kunming mouse assessed as minimum motor impairment at 100 mg/kg, ip after 0.5 hrs by rotarod test; format: toxicity, organism-based; design: dose 100 mg/kg, route intraperitoneal; conditions: in vivo
Outline: (§2)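 Rotorod neurotoxicity in male Kunming mice (20 ± 2.0 g) given ip doses of 30, 100 or 300 mg/kg as a suspension in 0.5% methylcellulose, one to four mice per dose. Motor impairment was examined at 0.5 h and 4.0 h after injection. Reported as number of animals showing toxicity/number tested.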

Mus musculus [3] = experiment: Neurotoxicity in Kunming mouse assessed as minimum motor impairment at 300 mg/kg, ip after 0.5 hrs by rotarod test; format: toxicity, organism-based; design: dose 300 mg/kg, route intraperitoneal; conditions: in vivo; outline: as §2
Mus musculus [4] = experiment: Anticonvulsant activity in Kunming mouse assessed as protection against subcutaneous pentylenetetrazole-induced seizures at 30 mg/kg, ip after 4 hrs; format: functional, organism-based; design: dose 30 mg/kg; outline: as §1
Mus musculus [5] = experiment: Anticonvulsant activity in Kunming mouse assessed as protection against subcutaneous pentylenetetrazole-induced seizures at 300 mg/kg, ip after 0.5 hrs; format: functional, organism-based; design: dose 300 mg/kg; outline: as §1
Mus musculus [6] = experiment: Anticonvulsant activity in Kunming mouse assessed as protection against subcutaneous pentylenetetrazole-induced seizures at 100 mg/kg, ip after 4 hrs; format: functional, organism-based; design: dose 100 mg/kg; outline: as §1
Mus musculus [7] = experiment: Neurotoxicity in Kunming mouse assessed as minimum motor impairment at 30 mg/kg, ip after 4 hrs by rotarod test; format: toxicity, organism-based; design: dose 30 mg/kg, route intraperitoneal; conditions: in vivo; outline: as §2
Mus musculus [8] = experiment: Neurotoxicity in Kunming mouse assessed as minimum motor impairment at 100 mg/kg, ip after 4 hrs by rotarod test; format: toxicity, organism-based; design: dose 100 mg/kg, route intraperitoneal; conditions: in vivo; outline: as §2
Mus musculus [9] = experiment: Anticonvulsant activity in Kunming mouse assessed as protection against maximal electroshock-induced seizures at 30 mg/kg, ip after 0.5 hrs; format: functional, organism-based; design: dose 30 mg/kg
Mus musculus [10] = experiment: Anticonvulsant activity in Kunming mouse assessed as protection against subcutaneous pentylenetetrazole-induced seizures at 30 mg/kg, ip after 0.5 hrs; format: functional, organism-based; design: dose 30 mg/kg; outline: as §1
Mus musculus [11] = experiment: Anticonvulsant activity in Kunming mouse assessed as protection against maximal electroshock-induced seizures at 100 mg/kg, ip after 0.5 hrs; format: functional, organism-based; design: dose 100 mg/kg
Mus musculus [12] = experiment: Neurotoxicity in Kunming mouse assessed as minimum motor impairment at 300 mg/kg, ip after 4 hrs by rotarod test; format: toxicity, organism-based; design: dose 300 mg/kg, route intraperitoneal; conditions: in vivo; outline: as §2
Mus musculus [13] = experiment: Anticonvulsant activity in Kunming mouse assessed as protection against maximal electroshock-induced seizures at 300 mg/kg, ip after 4 hrs; format: functional, organism-based; design: dose 300 mg/kg
Mus musculus [14] = experiment: Anticonvulsant activity in Kunming mouse assessed as protection against maximal electroshock-induced seizures at 30 mg/kg, ip after 4 hrs; format: functional, organism-based; design: dose 30 mg/kg
Mus musculus [15] = experiment: Neurotoxicity in Kunming mouse assessed as minimum motor impairment at 30 mg/kg, ip after 0.5 hrs by rotarod test; format: toxicity, organism-based; design: dose 30 mg/kg, route intraperitoneal; conditions: in vivo; outline: as §2
Mus musculus [16] = experiment: Anticonvulsant activity in Kunming mouse assessed as protection against subcutaneous pentylenetetrazole-induced seizures at 100 mg/kg, ip after 0.5 hrs; format: functional, organism-based; design: dose 100 mg/kg; outline: as §1
Mus musculus [17] = experiment: Anticonvulsant activity in Kunming mouse assessed as protection against maximal electroshock-induced seizures at 100 mg/kg, ip after 4 hrs; format: functional, organism-based; design: dose 100 mg/kg
Mus musculus [18] = experiment: Anticonvulsant activity in Kunming mouse assessed as protection against maximal electroshock-induced seizures at 300 mg/kg, ip after 0.5 hrs; format: functional, organism-based; design: dose 300 mg/kg

Structure (SMILES) | Activity (Mus musculus [1]) | Activity (Mus musculus [2]) | Activity (Mus musculus [3]) | Activity (Mus musculus [4]) | Activity (Mus musculus [5]) | Activity (Mus musculus [6]) | Activity (Mus musculus [7]) | Activity (Mus musculus [8]) | Activity (Mus musculus [9]) | Activity (Mus musculus [10]) | Activity (Mus musculus [11]) | Activity (Mus musculus [12]) | Activity (Mus musculus [13]) | Activity (Mus musculus [14]) | Activity (Mus musculus [15]) | Activity (Mus musculus [16]) | Activity (Mus musculus [17]) | Activity (Mus musculus [18])
CCCC1CC12NC(=O)N(C)C2=O (configuration not stated) | inactive | Non-toxic | Toxic | inactive | inactive | inactive | Non-toxic | Non-toxic | inactive | inactive | Active | Toxic | Active | inactive | Toxic | inactive |  | 
CC(C)C1CC12NC(=O)N(C)C2=O (configuration not stated) | inactive | Non-toxic | Non-toxic | inactive | inactive | inactive | Non-toxic | Non-toxic | Active | inactive | Active |  | Active |  | Non-toxic | inactive |  | 
COc1ccc(C2CC23NC(=O)N(C)C3=O)cc1OC (configuration not stated) |  | Non-toxic |  | inactive |  | inactive | Non-toxic | Non-toxic | Active | inactive | Active |  | Active | inactive | Non-toxic | inactive |  | 
COc1ccc(C2CC23NC(=O)N(C)C3=O)cc1 (configuration not stated) | inactive | Non-toxic | Non-toxic | inactive |  | inactive | Non-toxic | Non-toxic | inactive | inactive |  | Non-toxic | Active | inactive | Non-toxic | inactive | inactive | Active
CN1C(=O)NC2(CC2c2ccc(Br)cc2)C1=O (configuration not stated) | inactive |  | Non-toxic | inactive | inactive | inactive | Non-toxic | Non-toxic | inactive | inactive | inactive |  | Active | inactive | Non-toxic | inactive | inactive | Active
COc1ccc(OC)c(C2CC23NC(=O)N(C)C3=O)c1 (configuration not stated) | inactive | Non-toxic |  | inactive | inactive | inactive | Non-toxic | Non-toxic | Active | inactive | Active |  |  | inactive | Non-toxic | inactive |  | 
COc1cc(C2CC23NC(=O)N(C)C3=O)cc(OC)c1OC (configuration not stated) |  | Non-toxic | Non-toxic | inactive |  | inactive | Non-toxic | Non-toxic | inactive | inactive | Active | Non-toxic | Active | inactive | Non-toxic | inactive | inactive | 
CN1C(=O)NC2(CC2c2ccc(Cl)cc2)C1=O (configuration not stated) | inactive | Toxic |  | inactive |  | inactive | Non-toxic | Toxic | inactive | inactive | Active |  |  | inactive | Non-toxic | inactive | inactive | 
CCC(CC)C1CC12NC(=O)N(C)C2=O (configuration not stated) |  | Non-toxic | Non-toxic | inactive | inactive | inactive | Non-toxic | Non-toxic | inactive | inactive |  | Non-toxic |  | inactive | Non-toxic | inactive | inactive | Active
CC(C)CC1CC12NC(=O)N(C)C2=O (configuration not stated) | inactive | Non-toxic | Toxic | inactive |  | inactive | Non-toxic | Non-toxic | Active | Active | Active | Non-toxic |  | inactive | Toxic | inactive |  | 
Cc1ccc(C2CC23NC(=O)N(C)C3=O)cc1 (configuration not stated) |  | Non-toxic | Toxic | inactive |  | inactive | Non-toxic | Non-toxic | Active | inactive | Active | Non-toxic |  | inactive | Non-toxic | inactive |  | 
CCC1CC12NC(=O)N(C)C2=O (configuration not stated) |  | Non-toxic | Non-toxic | inactive | inactive | inactive | Non-toxic | Non-toxic | inactive | inactive |  |  | Active | inactive | Non-toxic | inactive | inactive | Active
CN1C(=O)NC2(CC2c2ccco2)C1=O (configuration not stated) | inactive |  |  | inactive | inactive | inactive | Non-toxic |  | inactive | inactive | inactive |  | inactive | inactive | Toxic | inactive | inactive | Active
CN1C(=O)NC2(CC2c2ccccc2Cl)C1=O (configuration not stated) | inactive |  | Toxic | inactive | inactive | inactive | Non-toxic | Non-toxic | inactive | inactive |  | Toxic | inactive | inactive | Non-toxic | inactive | inactive | Active
